Source: ChEMBL document CHEMBL4316612, “Synthesis of novel dihydrotriazine derivatives bearing 1,3-diaryl pyrazole moieties as potential antibacterial agents” (Bioorg Med Chem Lett, 2019)
≈ marks a conversion by molar mass, not a printed value.

Assays:
Staphylococcus aureus [1] = test: Antibacterial activity against Staphylococcus aureus RN4220 by serial dilution method; assay type: functional
Procedure, shortened: (§1)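 Broth microdilution MIC. Bacteria grown to mid-log phase in Mueller-Hinton broth, diluted 1000-fold, and inoculated at 10^5 CFU/mL. Compounds in DMSO (final ≤0.05%) were given as two-fold serial dilutions, final 64-0.25 µg/mL. Plates were incubated 24 h at 37 °C and growth read at 650 nm. MIC is the lowest concentration giving complete growth inhibition. Three independent experiments; oxacillin and norfloxacin served as positive controls.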

Staphylococcus aureus [2] = test: Antibacterial activity against quinolone-resistant Staphylococcus aureus CCARM 3505 by serial dilution method; assay type: functional; procedure, shortened: as §1
Staphylococcus aureus [3] = test: Antibacterial activity against Staphylococcus aureus RN4220 after 24 hrs by microtiter ELISA; assay type: functional; details: RN4220, 24 h; procedure, shortened: as §1
Staphylococcus aureus [4] = test: Antibacterial activity against methicillin-resistant Staphylococcus aureus CCARM 3506 after 24 hrs by microtiter ELISA; assay type: functional; details: CCARM 3506, 24 h; procedure, shortened: as §1
Staphylococcus aureus [5] = test: Antibacterial activity against quinolone-resistant Staphylococcus aureus CCARM 3519 after 24 hrs by microtiter ELISA; assay type: functional; details: CCARM 3519, 24 h; procedure, shortened: as §1
Candida albicans = test: Antifungal activity against Candida albicans 7535 after 24 hrs by microtiter ELISA; assay type: functional; details: Candida albicans, 7535, 24 h
Procedure, shortened: (§2)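 Two-fold serial broth dilution in Mueller-Hinton broth, final 64-0.25 µg/mL; compounds in DMSO (final ≤0.05%). Mid-log cultures diluted 1000-fold, inoculum 10^5 CFU/mL; oxacillin and norfloxacin as positive controls. After 24 h at 37 °C, growth read at 650 nm on a microtiter ELISA reader; MIC = lowest level giving complete growth inhibition. Run three times.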

Streptococcus mutans = test: Antibacterial activity against Streptococcus mutans 3289 after 24 hrs by microtiter ELISA; assay type: functional; details: Streptococcus mutans, 3289, 24 h; procedure, shortened: as §2
L02 = test: Cytotoxicity against human L02 cells assessed as inhibition of cell growth measured after 24 hrs by MTT assay; assay type: cell-based; details: L02, 24 h
Procedure, shortened: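 L02 normal human liver cells seeded at 1.8 × 10^4 cells/well in DMEM with 10% FBS and antimycotic. Exposed 24 h at 37 °C, 5% CO2 to 200-1.625 µM, compounds in 10% DMSO. MTT (2.5 mg/mL) added for 4 h, formazan dissolved in DMSO, OD at 570 nm. Untreated cells as negative control; IC50 = 50% growth inhibition; triplicate.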

Escherichia coli = test: Antibacterial activity against Escherichia coli KCTC 1924 after 24 hrs by microtiter ELISA; assay type: functional; details: KCTC 1924, 24 h; procedure, shortened: as §2
Staphylococcus aureus [6] = test: Antibacterial activity against quinolone-resistant Staphylococcus aureus CCARM 3505 after 24 hrs by microtiter ELISA; assay type: functional; details: CCARM 3505, 24 h; procedure, shortened: as §1
Staphylococcus aureus [7] = test: Antibacterial activity against methicillin-resistant Staphylococcus aureus CCARM 3167 after 24 hrs by microtiter ELISA; assay type: functional; details: CCARM 3167, 24 h; procedure, shortened: as §1
[8] = biological target: Dihydrofolate reductase (Homo sapiens) (UniProt P00374); test: Inhibition of human DHFR at 10 umol/L measured after 1.5 hrs by ELISA relative to control
Staphylococcus aureus [9] = test: Antibacterial activity against Staphylococcus aureus by serial dilution method; assay type: functional; procedure, shortened: as §2

Sequence of Dihydrofolate reductase (Homo sapiens) (P00374 whole entry, looked up): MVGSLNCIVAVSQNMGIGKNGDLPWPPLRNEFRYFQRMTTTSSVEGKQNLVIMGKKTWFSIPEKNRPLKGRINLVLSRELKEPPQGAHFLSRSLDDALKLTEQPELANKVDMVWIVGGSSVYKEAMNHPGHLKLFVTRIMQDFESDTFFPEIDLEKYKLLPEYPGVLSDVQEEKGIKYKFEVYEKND

MIC (Staphylococcus aureus [9]) [µg/mL] | Compound | MIC (Staphylococcus aureus [1]) [µg/mL] | MIC (Staphylococcus aureus [2]) [µg/mL] | MIC (Staphylococcus aureus [3]) [µg/mL] | MIC (Staphylococcus aureus [4]) [µg/mL] | MIC (Staphylococcus aureus [5]) [µg/mL] | MIC (Candida albicans) [µg/mL] | MIC (Streptococcus mutans) [µg/mL] | IC50 (L02) [µM] | MIC (Escherichia coli) [µg/mL] | MIC (Staphylococcus aureus [6]) [µg/mL] | MIC (Staphylococcus aureus [7]) [µg/mL] | inhibition [8] [%]
– | NC1=NC(c2ccc3cc(OCc4ccc(Cl)cc4Cl)ccc3c2)N=C(N2CCOCC2)N1 (stereo unspecified) | 1 (≈ 2.06 µM) | 1 (≈ 2.06 µM) | – | – | – | – | – | – | – | – | – | –
– | CN(C)C1=NC(c2cn(-c3ccc([N+](=O)[O-])cc3)nc2-c2ccc(Cl)cc2Cl)N=C(N)N1 (stereo unspecified) | – | – | 2 (≈ 4.23 µM) | 2 (≈ 4.23 µM) | 2 (≈ 4.23 µM) | 4 (≈ 8.45 µM) | 4 (≈ 8.45 µM) | > 100 | 2 (≈ 4.23 µM) | 4 (≈ 8.45 µM) | 2 (≈ 4.23 µM) | –
– | NC1=NC(c2cn(-c3ccc([N+](=O)[O-])cc3)nc2-c2ccc(Cl)cc2Cl)N=C(NCCc2ccccc2)N1 (stereo unspecified) | – | – | 1 (≈ 1.82 µM) | 1 (≈ 1.82 µM) | 1 (≈ 1.82 µM) | 1 (≈ 1.82 µM) | 1 (≈ 1.82 µM) | 50.5 | 1 (≈ 1.82 µM) | 1 (≈ 1.82 µM) | 1 (≈ 1.82 µM) | 92
16 (≈ 27.6 µM) | O=C(O)CN1C(=O)/C(=C/c2cn(-c3ccc([N+](=O)[O-])cc3[N+](=O)[O-])nc2-c2ccc(Cl)cc2Cl)SC1=S | – | – | – | – | – | – | – | – | – | – | – | –
– | CN(C)C1=NC(c2cn(-c3ccc([N+](=O)[O-])cc3[N+](=O)[O-])nc2-c2ccc(Cl)cc2Cl)N=C(N)N1 (stereo unspecified) | – | – | 8 (≈ 15.4 µM) | 4 (≈ 7.72 µM) | 16 (≈ 30.9 µM) | 8 (≈ 15.4 µM) | 8 (≈ 15.4 µM) | > 100 | 8 (≈ 15.4 µM) | 8 (≈ 15.4 µM) | 4 (≈ 7.72 µM) | –
